# Bioassay records deposited in PubChem BioAssay by several laboratories.
# Shown are actives, neighbours in structure and some others; about 2.9% of the full set was active somewhere.
# SENP1 inh: human SENP1 catalytic domain inhibitors, primary screen, biochemical, FRET, uHTS; Sentrin-specific protease 1 (Homo sapiens), Q9P0U3; recombinant SENP1 catalytic domain, CyPet-SUMO1-YPet FRET cleavage; inhibition, % at 10 µM; actives 0.21% (n = 360,000); AID 624204, 2012;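 active = inhibition at least 30% at 10 µM, raw YFP signal under a set limit, fluorescence ratio 0.5 to 1.5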;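 note: 0% = enzyme with DMSO and 100% = no enzyme wells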
# Target sequence (Q9P0U3 419-644 limits assumed): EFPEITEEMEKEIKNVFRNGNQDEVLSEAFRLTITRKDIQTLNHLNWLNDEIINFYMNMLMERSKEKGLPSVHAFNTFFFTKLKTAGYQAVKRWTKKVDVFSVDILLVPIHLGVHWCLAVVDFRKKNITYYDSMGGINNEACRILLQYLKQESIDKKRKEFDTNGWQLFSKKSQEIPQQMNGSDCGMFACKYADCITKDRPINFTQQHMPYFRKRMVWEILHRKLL
#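 Test system: human SENP1 catalytic domain; medium: Tris pH 8 buffer plus EDTA, NaCl, BME, BSA, NP40, catalase; incubation: 50 min reaction at room temperature; technique: FRET, CFP and YFP emission; controls: no-enzyme low control and enzyme-plus-DMSO high control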
# SENP7 inh: SENP7 protease inhibitors, primary screen, biochemical, luminescence, uHTS. AID 434973, 2010. recombinant SENP7, Z-RLRGG-aminoluciferin luminescence, 40 min. Sentrin-specific protease 7 (Homo sapiens), Q9BQF6. actives 1.5% (n = 330,000). inhibition, % at 5 µM;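 active = inhibition above about 50% at the single test dose, limit read from the data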;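 note: plate controls were DMSO with enzyme for no effect and no enzyme buffer wells for full effect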
# SENP6 block: SENP6 protease inhibitors, primary screen, biochemical, luminescence, uHTS; inhibition, % at 10 µM; actives 1.8% (n = 330,000); AID 2599, 2010; Sentrin-specific protease 6 (Homo sapiens), Q9GZR1; Recombinant SENP6 catalytic domain, aminoluciferin luminescence;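 active = inhibition above about 50% at the single tested dose, limit read from the data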;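 note: plate controls were DMSO wells with enzyme for no effect and DMSO wells lacking enzyme for full effect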
# SENP8 block-1: SENP8 protease inhibitors, primary screen, biochemical, luminescence. purified SENP8, Z-RLRGG-aminoluciferin cleavage. Sentrin-specific protease 8 (Homo sapiens), Q96LD8. actives 1.2% (n = 330,000). inhibition, % at 10 µM; in the data active = inhibition above about 50%
# Target sequence (Q96LD8 whole entry, looked up): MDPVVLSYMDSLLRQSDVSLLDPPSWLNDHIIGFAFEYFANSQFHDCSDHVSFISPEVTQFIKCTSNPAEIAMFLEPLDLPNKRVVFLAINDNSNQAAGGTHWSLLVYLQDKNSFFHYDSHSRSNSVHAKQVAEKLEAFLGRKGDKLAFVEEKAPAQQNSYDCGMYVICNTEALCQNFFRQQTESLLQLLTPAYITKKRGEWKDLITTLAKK
# SENP8 block-2: human SENP8 protease inhibitors, primary screen, biochemical, fluorescence, Nedd8 protein substrate, uHTS | Sentrin-specific protease 8 (Homo sapiens), Q96LD8 | recombinant SENP8 | inhibition, % at 20 µM | actives 0.64% (n = 360,000) | AID 602440, 2012; in the data active = inhibition mostly above about 40%, no sharp cut-off; inactive = mostly below about 27%
# HSP90 inh: HSP90 inhibitors, primary screen, cell lysate, luminescence; Heat shock protein HSP 90 (rabbit reticulocyte lysate; luciferase refolding); Rabbit reticulocyte lysate, luciferase refolding luminescence, 3 h; inhibition, % at 5.6 µM; actives 0.91% (n = 290,000); AID 1789, 2009;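 active = inhibition above the screen-wide mean plus 3 SD, computed separately per campaign, cut at about 16% in these data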;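 note: 0% = DMSO wells and 100% = 60 µM geldanamycin wells; inhibitors lower the luminescence because luciferase stays unfolded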
# HSP90 confirm: HSP90 inhibitors, confirmation, cell lysate, luminescence; rabbit reticulocyte lysate, luciferase refolding luminescence, 3 h; actives 64% (n = 2,300); inhibition, % at 5.9 µM; shares compounds with HSP90 inh; in the data active = inhibition above about 18%;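 note: 0% = vehicle wells and 100% = reference inhibitor wells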
# luciferase ctr: firefly luciferase inhibitors, HSP90 counter-screen, confirmation, artefact control for HSP90 inhibitor project, biochemical, luminescence, triplicate. shares compounds with HSP90 inh. purified native firefly luciferase. inhibition, % at 5.9 µM. actives 48% (n = 2,300);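 active = inhibition above the mean inhibition of all tested sample wells plus 3 SD, cut at about 10% in these data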;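 note: 0% = DMSO with luciferase and 100% = wells lacking luciferase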
# SENP8 conf: SENP8 protease inhibitors, retest, confirmation, biochemical, luminescence, single concentration. shares compounds with SENP7 inh. Recombinant SENP8, Z-RLRGG-aminoluciferin luminescence, 60 min. inhibition, % at 12.5 µM. actives 40% (n = 6,200). AID 488912, 2010;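 active = mean inhibition across replicates above about 50%, limit read from the data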
# SENP6 confirm: SENP6 protease inhibitors, confirmation, biochemical, luminescence, single concentration; recombinant SENP6, Z-RLRGG-aminoluciferin luminescence; AID 488915, 2010; inhibition, % at 12.5 µM; actives 58% (n = 6,200); shares compounds with SENP7 inh
# SENP7 confirm: SENP7 protease inhibitors, retest, confirmation, biochemical, luminescence, single concentration; recombinant SENP7, Z-RLRGG-aminoluciferin luminescence, 40 min; shares compounds with SENP7 inh; actives 69% (n = 6,200); inhibition, % at 12.5 µM
# Casp3 SENP sel: caspase-3 protease inhibitors, confirmation, selectivity assay for SENP inhibitor project, biochemical, single concentration | purified caspase-3, Z-DEVD-aminoluciferin luminescence, 60 min | actives 60% (n = 6,200) | shares compounds with SENP7 inh | inhibition, % at 12.5 µM;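 active = mean inhibition above about 50%, limit read from the data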;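 note: plate controls were enzyme with DMSO for no effect and wells without caspase-3 for full effect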
# Target sequence (P42574 28-227 limits assumed): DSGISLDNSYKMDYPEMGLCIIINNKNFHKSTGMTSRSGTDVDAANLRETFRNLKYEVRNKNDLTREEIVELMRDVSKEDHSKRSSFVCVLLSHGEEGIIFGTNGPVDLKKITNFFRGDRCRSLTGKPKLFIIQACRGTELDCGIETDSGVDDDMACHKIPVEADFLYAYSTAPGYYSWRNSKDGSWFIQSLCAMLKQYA
# SENP luc ctr: counter-screen for SENP inhibitors: luminescence interference; AID 488919; shares compounds with SENP7 inh; actives 39% (n = 6,200); inhibition, % at 12.5 µM; Pre-incubated SENP8/Z-RLRGG-aminoluciferin, luciferase luminescence interference;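 active = mean inhibition above about 50% when retested at one dose, limit read from the data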;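 note: plate controls were DMSO wells with completed reaction for no effect and substrate without enzyme for full effect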
# * = called active by the depositor; . = no result given.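 Rule for the calls, unless noted: active = mean inhibition above about 50% in the one-dose retest (limit read from the data); inactive = the rest.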
SMILES,SENP1 inh,SENP7 inh,SENP6 block,SENP8 block-1,SENP8 block-2,HSP90 inh,HSP90 confirm,luciferase ctr,SENP8 conf,SENP6 confirm,SENP7 confirm,Casp3 SENP sel,SENP luc ctr
COc1ccccc1/C=N/N1C(=O)c2cccc3cccc(c23)C1=O,2,-4,-15,-1,10,-4,.,.,.,.,.,.,.
O=C(CSC(=S)N1CCCC1)c1ccccc1,4,54*,64*,28,-9,19*,43*,44*,52*,52*,78*,70*,56*
Cc1ccc2nc(-c3ccc4c(c3)OCCO4)cn2c1,3,94*,89*,87*,-426,93*,94*,90*,93*,93*,101*,94*,93*
CC(C)(C)c1ccc(/C=C2\SC(=O)N(CCNC(=O)c3cccc(S(=O)(=O)N4CCOCC4)c3)C2=O)cc1,3,90*,91*,82*,0,21*,74*,70*,39,59*,74*,55*,3
COc1ccc(-c2cn3cc(C)ccc3n2)cc1F,1,78*,77*,69*,-408,48*,63*,58*,11,74*,90*,80*,32
Cc1cc(C(=O)NC2CCCc3c2cnn3-c2ccc(C(C)(C)C)cc2)n[nH]1 (stereo not given),1,-2,7,1,2,-6,.,.,.,.,.,.,.
CCc1ccccc1NC(=O)CCC(=O)N1CCN(C(C)=O)CC1,2,.,.,.,16,.,.,.,.,.,.,.,.
CC(=O)c1sc(NC(=O)C2COc3ccccc3O2)nc1C (stereo not given),0,19,52*,29,-46,43*,70*,66*,20,24,62*,62*,51*
O=C(O)c1cc(N/N=C/c2ccc(N3CCOCC3)cc2)ccc1Cl,-9,31,-17,51*,-284,39*,83*,65*,75*,73*,94*,23,75*
CCOC(=O)c1sc2nc3c(cc2c1N)COC(C(C)C)C3 (stereo not given),-95,51*,20,-3,-262,25*,44*,41*,12,8,6,18,3
CC(=O)Nc1ccc2nc(C3CC3)n(Cc3ccc(Cl)cc3)c(=O)c2c1,1,13,26,17,-12,1,.,.,.,.,.,.,.
COc1ccc(OC)c(N/C=C/C(=O)c2ccccc2)c1,-28,101*,93*,95*,12,70*,92*,84*,100*,101*,104*,99*,95*
C=CCNC(=O)c1onc(CSc2cccc(OC)c2)c1C(=O)NCC=C,2,8,-17,-6,-6,.,.,.,.,.,.,.,.
O=C(c1ccc2nsnc2c1)N1CCN(c2ccc([N+](=O)[O-])cc2)CC1,-2,14,-6,1,29,1,.,.,.,.,.,.,.
CCCCN1C(C)=CC(=C2C(=O)c3ccccc3C2=O)C=C1C,29,5,60*,46,22,17*,43*,31*,61*,60*,81*,85*,-1
Cc1cccc(-c2cc3nc4c(c(N5CCOCC5)n3n2)CCCC4)c1,1,5,65*,53*,-198,40*,59*,58*,60*,51*,50,48,13
COC(=O)c1[nH]c2cccc(Cl)c2c1NC(=O)CN1CCCCC1C (stereo not given),-2,5,-34,5,-47,2,.,.,.,.,.,.,.
CCN(CC)c1ccc(/C=C2/C(=O)N(c3ccc([N+](=O)[O-])cc3)N=C2N2CCOCC2)cc1,.,3,10,4,.,2,.,.,.,.,.,.,.
COc1cc(NC(=O)C2CCC(CNS(=O)(=O)c3csc(C(N)=O)c3)CC2)cc(OC)c1 (stereo not given),1,-10,17,-6,19,-3,.,.,.,.,.,.,.
O=C(Nc1nc2ccccc2[nH]1)c1ccc(Cl)cc1,-1,90*,93*,87*,-38,46*,65*,58*,42,92*,100*,93*,24
CC1=CS/C(=C(/C#N)C(=O)N2CCOCC2)N1c1ccccc1,-1,-8,4,-6,18,-2,.,.,.,.,.,.,.
COc1cccc(Nc2nc(-c3sc(NC(=O)c4ccccc4)nc3C)cs2)c1,-19,40,59*,35,-88,45*,12,-24,12,11,20,37,12
COc1ccc(C(=O)Nc2nnc(SCC(=O)NCc3ccco3)s2)c(OC)c1,-1,52*,57*,20,-67,43*,62*,60*,-6,32,68*,59*,-1
CC1CCc2nc(NC(=O)c3ccco3)sc2C1 (stereo not given),-2,80*,87*,79*,2,54*,82*,77*,88*,88*,98*,89*,46
O=C(CCN=C1NS(=O)(=O)c2ccccc21)OCc1nnc(-c2ccccc2)o1,-1,2,-3,0,-1,.,.,.,.,.,.,.,.
CCCN1C=CC(=C2C(=O)c3ccccc3C2=O)C=C1,14,93*,95*,90*,21,92*,96*,91*,93*,98*,102*,98*,60*
O=C(COC(=O)C1CCC1)NCc1ccc(Cl)cc1Cl,1,5,8,-1,-1,.,.,.,.,.,.,.,.
